Screens deposited in PubChem BioAssay by Johns Hopkins Ion Channel Center.
Compounds with a hit are over-represented: about 3.5% of the library has one in this group of screens.
MrgX1 antag = human MrgX1 receptor antagonism, primary screen; Q96LB2; MRGX1-HEK293 calcium flux, Fluo-4, BAM8-22 antagonism; active compounds read low; B-score at 10 µM; 310,000 compounds, 1.3% hits; AID 588676;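 active means calcium-response B-score plate-corrected more than 3 library SD below zero, starting fluorescence within 5 deviations, no agonist response on first addition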;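 further: peak minus trough fluorescence over baseline after final BAM8-22 challenge near maximal dose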
Target sequence (Q96LB2 whole entry, looked up): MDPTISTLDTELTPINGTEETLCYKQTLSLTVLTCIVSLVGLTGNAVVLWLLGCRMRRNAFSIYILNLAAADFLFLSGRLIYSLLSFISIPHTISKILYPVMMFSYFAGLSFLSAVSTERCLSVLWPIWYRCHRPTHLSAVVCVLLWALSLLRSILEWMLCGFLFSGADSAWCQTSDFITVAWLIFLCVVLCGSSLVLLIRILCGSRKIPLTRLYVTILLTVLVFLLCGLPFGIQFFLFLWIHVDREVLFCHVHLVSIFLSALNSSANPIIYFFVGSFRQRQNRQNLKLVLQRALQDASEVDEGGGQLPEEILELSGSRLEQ
RGS4 block = human RGS4 inhibition | P49798 | HEK293 M3R/RGS4 inducible, Fluo-4 calcium flux; active compounds read high; triggered by carbachol at its EC20 | B-score at 10 µM | 310,000 compounds, 0.45% hits;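 active means B-score, a plate-corrected calcium signal, over three deviations above library mean, with baseline fluorescence within five deviations of library mean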;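 further: RGS4 expression induced by doxycycline in cells with stable M3 receptor; B-score is computed from the integrated fluorescence ratio over baseline after carbachol; higher B-score means a larger calcium signal and so more RGS4 inhibition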
Target sequence (P49798 whole entry, looked up): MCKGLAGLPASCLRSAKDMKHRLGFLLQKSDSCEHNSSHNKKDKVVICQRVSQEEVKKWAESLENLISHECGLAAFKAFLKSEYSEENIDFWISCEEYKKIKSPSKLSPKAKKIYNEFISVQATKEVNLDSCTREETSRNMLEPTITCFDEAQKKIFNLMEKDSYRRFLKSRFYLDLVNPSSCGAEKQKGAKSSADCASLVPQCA
MrgX1 PAM = allosterically activates human MrgX1 receptor signaling | 310,000 compounds, 0.63% hits | MrgX1-HEK293, Fluo-4 calcium flux, FDSS; active compounds read high | Q96LB2 | B-score at 10 µM;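 active means plate-corrected calcium response at least 3 library SD above typical, normal starting fluorescence, not activating the receptor alone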;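 further: compound read alongside a low EC10 to EC30 dose of BAM8-22 agonist; peak minus trough fluorescence over baseline measured at the second addition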
MrgX1 agonist = activates human MrgX1 receptor signaling. MrgX1-HEK293 cells, Fluo-4 calcium fluorescence, agonist mode; active compounds read high. B-score at 10 µM. Q96LB2. 310,000 compounds, 0.44% hits;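 active means calcium response B-score plate-corrected fluorescence ratio at least 3 library SD, with starting fluorescence B-score inside 5 SD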
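Test system: HEK293 cells stably expressing human MrgX1 receptor; amount: 15,000 cells per well; doses: compound delivered in addition one of three; times: overnight plating before 1 h dye loading; detection: Fluo-4 NW calcium-flux fluorescence, kinetic read; read-out basis: B-scored fluorescence response ratio; controls: positive and negative controls per plate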
RGS4 pot = potentiators or activators of RGS4; HEK293 M3R/inducible RGS4, carbachol calcium flux Fluo4; active compounds read low; B-score at 10 µM; 310,000 compounds, 0.92% hits; AID 463111;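 active means B-score of the integrated calcium signal more than 4 SD below the library mean, with starting fluorescence not abnormally high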;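 further: negative B-score means reduced calcium response which marks RGS4 activation or potentiation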
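System – HEK293 FlpIn-TREx cells, stable M3R, doxycycline-inducible RGS4 · Reagent – ECmax carbachol challenge · Times – compound preincubation 20 min at room temperature before agonist · Technique – Fluo4 fluorescence kinetic imaging of calcium · Measure – B score of integrated Fluo4 ratio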
Of the large screens only hits and unclear results are named; the others gave an inactive call.

CCCCCCCCSc1nnc(CSc2nc3nc(C)cc(C)n3n2)o1	RGS4 pot -8.3
CC1CCCC(C)N1/N=C/c1ccc(C#N)cc1 (configuration not stated)	MrgX1 PAM 8.41
O=C(O)CSc1nnc(Cc2cccc3ccccc23)n1-c1cc(C(F)(F)F)cc(C(F)(F)F)c1	none
COc1ccc(Cl)cc1C(=O)NNC(=S)NC(=O)c1cc(-c2ccc(Cl)cc2)nc2ccccc12	MrgX1 antag -7.3, RGS4 pot -8.4
CC(C)C(=O)NC(=S)Nc1ccc(S(=O)(=O)N(C)Cc2ccccc2)cc1	RGS4 pot -7
CC(C)[N+]1(C)[C@@H]2CC[C@H]1CC(OC(=O)C(CO)c1ccccc1)C2 (some centres not stated)	none
COc1ccc(-c2cnnc(N/N=C/c3ccc(O)cc3)n2)cc1	none
CS(=O)(=O)/C(C#N)=C\c1cnc(S(=O)(=O)c2ccccc2)s1	MrgX1 agonist 29
CCC1=NN2C(=N)/C(=C/c3c(C)nn(-c4ccccc4)c3Cl)C(=O)N=C2S1	MrgX1 agonist 30
COc1cccc(CNc2ccccn2)c1O	none
COc1ccc(OC)c2sc(N(CCCN(C)C)C(=O)c3ccc(S(=O)(=O)N4CCc5ccccc5C4)cc3)nc12	MrgX1 antag -6.1, RGS4 pot -10
COc1ccc(NC(=O)CSc2nnc(-c3ccccc3)n2N)cc1	none
CCOc1cc(/C=C2\C(=N)N3N=C(CC)SC3=NC2=O)ccc1OCCOc1ccc(NC(C)=O)cc1	none
Cc1cc(C)[n+](-c2ccc(C(C)C)cc2)c2[nH]c(=O)[nH]c(=O)c12	RGS4 pot -9
CCOc1cccc2c1OC(c1cc(OC)c(OC)c(OC)c1)N1N=C(c3ccc(C)o3)CC21 (configuration not stated)	MrgX1 antag -5.8
COc1cccc(S(=O)(=O)Nc2cccc(C(=O)N3CCOCC3)c2)c1	RGS4 pot -7.5
O=C(CN1CCN(C/C=C/c2ccccc2)CC1)NC(=O)NC1CCCCC1	RGS4 pot -7
CN(C)C=Nc1nonc1-c1ccccc1	none
OC(COc1ccccc1)CN(Cc1ccccc1)CC(O)COc1ccccc1 (configuration not stated)	none (no result: RGS4 block, RGS4 pot)
COc1cc(/C=C2/C(=N)N3OC(C)=CC3=NC2=O)ccc1OCCOc1ccc(C)cc1	MrgX1 antag -4.9
CCCCSc1nc2sc3c(c2c(=O)n1-c1ccccc1)CCN(C)C3	RGS4 pot -7.28
O=C(NNC(=O)C12CC3CC(CC(C3)C1)C2)c1ccccc1[N+](=O)[O-]	none
CC1CCN(C(=O)COc2ncnc3ccccc23)CC1	none
CCOC(=O)c1sc2cc([N+](=O)[O-])cc(SCCO)c2c1N	none
C#CCSc1nnc(-c2ccc(O)cc2)o1	MrgX1 antag -7.6
CC(C)CN1C(=O)/C(=C(/C#N)C(=O)NC2CCCCC2)c2ccccc21	MrgX1 PAM 8.2
Cc1ccc(NC(=O)COC(=O)c2ccc(=O)n(Cc3ccccc3)n2)cc1F	none
CCOP(=O)(OCC)/C(C#N)=C/c1c[nH]c2ccccc12	none
CCCc1cc(C(=O)N2CCN(C(c3ccccc3)c3ccccc3)CC2)no1	RGS4 pot -7.4
COc1ccc(C(=O)CSc2ccccc2C(=O)O)cc1	none
N#C/C(=C\c1ccc(N2CCOCC2)o1)C(=O)Nc1ccc(O)cc1	none
O=C(NCCN1C(=O)S/C(=C\c2cccs2)C1=O)[C@H](Cc1ccccc1)N1C(=O)c2ccccc2C1=O	MrgX1 antag -8.4
CC1C(=NO)C(C)C(c2ccc(N(C)C)cc2)NC1c1ccc(N(C)C)cc1 (configuration not stated)	MrgX1 PAM 14
COc1ccc2oc(C(=O)N3CCN(S(=O)(=O)c4cccc([N+](=O)[O-])c4)CC3)c(C)c2c1	MrgX1 PAM 16.5
CC(C)(CN1CCc2ccccc2C1)NS(=O)(=O)c1ccc(Cl)cc1	none
Cc1ccc(CS(=O)(=O)Cc2ccc(C(=O)NC3CCCCCC3)o2)cc1	none
Cc1ccc(C(C)NC(=O)Cc2cccs2)c(C)c1 (configuration not stated)	none
COc1ccccc1N1CCN(C2CCN(C3CCC(c4ccccc4)CC3)CC2)CC1 (configuration not stated)	MrgX1 PAM 9.1
CCOC(=O)c1cccc(NC(=O)Nc2ccc3c(c2)C(=O)OC3)c1	none
Cc1onc(-c2ccccc2)c1C(=O)Nc1ccc(S(=O)(=O)N2CCOCC2)cc1	none
CSc1ccc(CN2CCCC(N3CCN(c4ccccc4)CC3)C2)cc1 (configuration not stated)	none
O=c1c2ccccc2nc(COc2ccccc2)n1/N=C/c1ccc(O)c(O)c1	RGS4 pot -7.65
COc1ccc(CNC(=O)[C@H](C)NC(=O)C2CCN(C(=O)[C@@H](N)CCSC)CC2)cc1	none
CNC(=O)COC(=O)/C=C/c1cccs1	MrgX1 PAM 6.5
NS(=O)(=O)c1ccc(Nc2c([N+](=O)[O-])cncc2[N+](=O)[O-])cc1	MrgX1 agonist 35
COc1cc(/C=C(\C#N)c2nc3ccccc3[nH]2)cc(OC)c1O	MrgX1 agonist 44
N#CCCN(C(=O)COc1ccc(F)cc1Br)c1ccccc1F	none
O=C(CCN1CCCCCC1)c1ccccc1	MrgX1 agonist 31 (no result: RGS4 block, RGS4 pot)
Cc1ccc(CNc2ccc3c(c2)OCO3)cc1	MrgX1 agonist 28.8
COc1ccccc1N/C(N)=N/c1nc(C)cc(C)n1	none
O=C(Nc1ccc2nccnc2c1)Nc1ccccc1Cl	none
Cc1cc(C)c(-c2csc(NC(=O)c3cc([N+](=O)[O-])ccc3N3CCOCC3)n2)c(C)c1	RGS4 pot -7.9
NC(=O)C1CCN(C2=C(NS(=O)(=O)c3ccc(Cl)cc3)C(=O)c3ccccc3C2=O)CC1	MrgX1 PAM 9.92
COc1ccc(Cc2nnc(SCC(=O)N(C)CC(=O)Nc3ccc(C)cc3)o2)cc1	MrgX1 antag -4.59
COc1cc(/C=C2/C(=O)N(c3ccc(Br)cc3)N=C2C)cc([N+](=O)[O-])c1O	none
COc1ccc(C2/C=C\CN(C(=O)NC34CC5CC(CC(C5)C3)C4)CC(=O)N2Cc2ccc(F)cc2)cc1 (configuration not stated)	none
c1coc(-c2nnc3sc(Cc4cccs4)nn23)c1	MrgX1 antag -7.2
O=C1CC(c2ccc(Cl)cc2)CC(O)=C1C=NCc1ccc(Cl)c(Cl)c1 (configuration not stated)	RGS4 pot -8
Cc1nn(CC(=O)N2CCN(Cc3ccccc3)CC2)c(=O)c2ccccc12	MrgX1 PAM 6.9
COc1cccc(Oc2cn[nH]c2-c2ccc(OCC(=O)NN)cc2O)c1	none
O=C(CN1CCCCC1)Nc1ccccc1-c1ccccc1	RGS4 pot -10
